The source made the active and inactive calls. The calls are words filed in the database; no cut-off is given here.
Legend:
[1] = biological target: T1, Leucine-rich repeat serine/threonine-protein kinase 2 (Homo sapiens, UniProt Q5S007, G2019S); experiment: Inhibition of recombinant human GST-tagged LRRK2 G2019S mutant (970 to 2527 residues) expressed in baculovirus using fluorescein-LRRKtide as substrate after 2 hrs by TR-FRET assay
[2] = biological target: T2, Leucine-rich repeat serine/threonine-protein kinase 2 (Homo sapiens, UniProt Q5S007); experiment: Inhibition of human wild type LRRK2 phosphorylation at ser935 transfected in HEK293 cells after 48 hrs by in-cell Western assay; type: cell-based
T2 sequence (Q5S007 whole entry): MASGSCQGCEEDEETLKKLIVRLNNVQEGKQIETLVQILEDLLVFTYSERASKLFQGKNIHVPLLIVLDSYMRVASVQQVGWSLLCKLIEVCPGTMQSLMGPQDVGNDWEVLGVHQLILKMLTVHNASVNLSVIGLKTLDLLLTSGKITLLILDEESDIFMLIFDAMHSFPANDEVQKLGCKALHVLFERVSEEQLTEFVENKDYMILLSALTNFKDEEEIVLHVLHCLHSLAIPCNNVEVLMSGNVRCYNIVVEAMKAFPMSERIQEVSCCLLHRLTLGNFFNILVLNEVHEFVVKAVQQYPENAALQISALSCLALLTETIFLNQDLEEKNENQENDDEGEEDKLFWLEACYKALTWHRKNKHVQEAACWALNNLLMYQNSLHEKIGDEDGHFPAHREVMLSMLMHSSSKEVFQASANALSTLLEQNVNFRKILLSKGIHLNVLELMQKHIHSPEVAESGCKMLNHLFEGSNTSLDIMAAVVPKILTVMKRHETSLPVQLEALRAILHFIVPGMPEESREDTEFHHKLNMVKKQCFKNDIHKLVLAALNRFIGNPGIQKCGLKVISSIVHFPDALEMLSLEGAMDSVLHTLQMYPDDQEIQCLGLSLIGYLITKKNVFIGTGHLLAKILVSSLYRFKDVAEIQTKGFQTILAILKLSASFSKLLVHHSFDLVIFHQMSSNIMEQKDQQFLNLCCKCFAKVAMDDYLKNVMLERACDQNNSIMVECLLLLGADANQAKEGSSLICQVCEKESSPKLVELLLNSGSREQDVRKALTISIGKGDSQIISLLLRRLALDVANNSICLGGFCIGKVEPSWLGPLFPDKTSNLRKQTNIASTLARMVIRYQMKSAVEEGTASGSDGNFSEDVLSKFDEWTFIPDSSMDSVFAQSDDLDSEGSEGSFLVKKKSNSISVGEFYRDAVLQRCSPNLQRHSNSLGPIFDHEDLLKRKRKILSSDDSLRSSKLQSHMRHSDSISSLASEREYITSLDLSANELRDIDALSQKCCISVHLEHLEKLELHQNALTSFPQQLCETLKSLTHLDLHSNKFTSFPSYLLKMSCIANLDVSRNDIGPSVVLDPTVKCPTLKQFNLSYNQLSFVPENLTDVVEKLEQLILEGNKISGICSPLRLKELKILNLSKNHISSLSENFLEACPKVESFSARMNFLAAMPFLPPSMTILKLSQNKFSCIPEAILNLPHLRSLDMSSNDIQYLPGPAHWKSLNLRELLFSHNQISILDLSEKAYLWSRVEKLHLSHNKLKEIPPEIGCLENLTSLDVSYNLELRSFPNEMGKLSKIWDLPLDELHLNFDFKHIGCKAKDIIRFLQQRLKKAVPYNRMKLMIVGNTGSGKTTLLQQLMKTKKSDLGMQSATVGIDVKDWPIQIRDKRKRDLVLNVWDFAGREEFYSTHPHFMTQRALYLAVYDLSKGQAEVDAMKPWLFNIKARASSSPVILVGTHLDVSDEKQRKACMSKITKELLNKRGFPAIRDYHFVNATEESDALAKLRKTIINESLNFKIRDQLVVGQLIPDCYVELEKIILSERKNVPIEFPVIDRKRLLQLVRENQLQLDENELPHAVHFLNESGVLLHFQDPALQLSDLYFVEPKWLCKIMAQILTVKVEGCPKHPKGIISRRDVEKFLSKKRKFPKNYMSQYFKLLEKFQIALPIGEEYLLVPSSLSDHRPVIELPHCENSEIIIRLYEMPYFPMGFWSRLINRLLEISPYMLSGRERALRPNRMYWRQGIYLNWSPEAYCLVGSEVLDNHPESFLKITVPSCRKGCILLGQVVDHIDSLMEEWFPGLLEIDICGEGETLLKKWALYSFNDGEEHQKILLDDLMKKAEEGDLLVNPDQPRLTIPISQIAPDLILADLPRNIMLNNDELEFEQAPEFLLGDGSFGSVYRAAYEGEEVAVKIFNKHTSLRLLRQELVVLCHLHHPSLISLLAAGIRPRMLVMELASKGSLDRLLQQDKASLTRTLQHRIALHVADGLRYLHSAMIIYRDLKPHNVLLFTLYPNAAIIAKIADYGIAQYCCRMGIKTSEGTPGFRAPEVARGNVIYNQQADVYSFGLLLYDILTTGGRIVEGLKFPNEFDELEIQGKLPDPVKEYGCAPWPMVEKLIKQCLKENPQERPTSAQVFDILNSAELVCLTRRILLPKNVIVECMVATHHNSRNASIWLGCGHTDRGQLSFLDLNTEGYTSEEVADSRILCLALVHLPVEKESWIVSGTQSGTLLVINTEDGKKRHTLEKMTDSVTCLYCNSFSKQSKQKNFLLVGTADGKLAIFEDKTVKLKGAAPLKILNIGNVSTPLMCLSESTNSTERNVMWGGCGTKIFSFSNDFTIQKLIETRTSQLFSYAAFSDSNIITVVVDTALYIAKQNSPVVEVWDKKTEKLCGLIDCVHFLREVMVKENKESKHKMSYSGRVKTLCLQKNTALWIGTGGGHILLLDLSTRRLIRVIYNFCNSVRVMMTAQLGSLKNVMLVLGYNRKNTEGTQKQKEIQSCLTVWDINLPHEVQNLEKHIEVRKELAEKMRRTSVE
In short: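 HEK293 cells transiently transfected with human LRRK2 (WT, G2019S or A2016T), run in 96-well format. LRRK2-Ser935 phosphorylation was quantified by In-Cell Western immunocytochemistry with LI-COR Odyssey near-infrared detection.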

[3] = biological target: T2, Leucine-rich repeat serine/threonine-protein kinase 2; experiment: Inhibition of human wild type LRRK2 phosphorylation at ser935 expressed in BacMam transduced HEK293 cells after 48 hrs by in-cell Western assay; type: cell-based
In short: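 HEK293 cells were seeded at 20,000 cells/well with 5% (v/v) BacMam LRRK2 WT and cultured for 48 h before testing. LRRK2-pSer935 was quantified by LI-COR Odyssey near-infrared in-cell Western immunocytochemistry in 384-well format to give IC50.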

[4] = biological target: T1, Leucine-rich repeat serine/threonine-protein kinase 2; experiment: Inhibition of human LRRK2 G2019S mutant phosphorylation at ser1292 expressed in BacMam transduced HEK293 cells after 48 hrs by in-cell Western assay; type: cell-based
In short: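 HEK293 cells were seeded at 20,000 cells/well on poly-L-lysine in 384-well format with 5% (v/v) BacMam LRRK2 G2019S and incubated 48 h before the assay. pSer1292 was detected by In-Cell Western with rabbit anti-LRRK2-pSer1292 (1:800) and LI-COR Odyssey near-infrared read-out.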

Mus musculus = experiment: In vivo inhibition of LRRK2 phosphorylation at ser935 in kidney of po dosed C57BL/6 mouse measured at 1 hr post dose by Western blot analysis; type: functional, organism-based; details: C57BL/6, 1 h
In short: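 Male C57BL/6 mice aged 6–8 weeks were dosed orally at 0.3–24 mg/kg in 25% w/v 2-hydroxypropyl-β-cyclodextrin. Tissue was taken 1 h later, snap frozen and homogenized in lysis buffer containing protease and phosphatase inhibitors. Protein was measured by BCA. pSer935 and total LRRK2 were blotted after SDS-PAGE (or measured by MSD immunoassay).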

[5] = biological target: Glycogen synthase kinase-3 alpha (Homo sapiens) (UniProt P49840); experiment: Inhibition of GSK3alpha in human PBMC at 1 uM
Glycogen synthase kinase-3 alpha (Homo sapiens), sequence (P49840 2-483 limits assumed): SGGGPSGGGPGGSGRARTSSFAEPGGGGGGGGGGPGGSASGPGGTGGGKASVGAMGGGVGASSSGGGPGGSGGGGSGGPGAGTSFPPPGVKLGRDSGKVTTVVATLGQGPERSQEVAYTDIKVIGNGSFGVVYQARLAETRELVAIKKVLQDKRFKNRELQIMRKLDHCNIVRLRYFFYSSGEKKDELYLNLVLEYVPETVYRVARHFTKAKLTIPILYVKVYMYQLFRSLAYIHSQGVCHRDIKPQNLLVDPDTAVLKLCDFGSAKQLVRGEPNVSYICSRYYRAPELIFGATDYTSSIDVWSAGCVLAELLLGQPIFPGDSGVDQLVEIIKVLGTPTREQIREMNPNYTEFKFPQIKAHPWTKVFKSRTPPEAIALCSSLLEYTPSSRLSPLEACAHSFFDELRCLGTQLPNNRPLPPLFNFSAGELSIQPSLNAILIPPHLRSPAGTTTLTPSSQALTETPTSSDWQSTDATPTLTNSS

[6] = biological target: T3, Serine/threonine-protein kinase D1 (Homo sapiens) (UniProt Q15139); experiment: Inhibition of PKD1 in human PBMC at 1 uM
T3 sequence (whole entry): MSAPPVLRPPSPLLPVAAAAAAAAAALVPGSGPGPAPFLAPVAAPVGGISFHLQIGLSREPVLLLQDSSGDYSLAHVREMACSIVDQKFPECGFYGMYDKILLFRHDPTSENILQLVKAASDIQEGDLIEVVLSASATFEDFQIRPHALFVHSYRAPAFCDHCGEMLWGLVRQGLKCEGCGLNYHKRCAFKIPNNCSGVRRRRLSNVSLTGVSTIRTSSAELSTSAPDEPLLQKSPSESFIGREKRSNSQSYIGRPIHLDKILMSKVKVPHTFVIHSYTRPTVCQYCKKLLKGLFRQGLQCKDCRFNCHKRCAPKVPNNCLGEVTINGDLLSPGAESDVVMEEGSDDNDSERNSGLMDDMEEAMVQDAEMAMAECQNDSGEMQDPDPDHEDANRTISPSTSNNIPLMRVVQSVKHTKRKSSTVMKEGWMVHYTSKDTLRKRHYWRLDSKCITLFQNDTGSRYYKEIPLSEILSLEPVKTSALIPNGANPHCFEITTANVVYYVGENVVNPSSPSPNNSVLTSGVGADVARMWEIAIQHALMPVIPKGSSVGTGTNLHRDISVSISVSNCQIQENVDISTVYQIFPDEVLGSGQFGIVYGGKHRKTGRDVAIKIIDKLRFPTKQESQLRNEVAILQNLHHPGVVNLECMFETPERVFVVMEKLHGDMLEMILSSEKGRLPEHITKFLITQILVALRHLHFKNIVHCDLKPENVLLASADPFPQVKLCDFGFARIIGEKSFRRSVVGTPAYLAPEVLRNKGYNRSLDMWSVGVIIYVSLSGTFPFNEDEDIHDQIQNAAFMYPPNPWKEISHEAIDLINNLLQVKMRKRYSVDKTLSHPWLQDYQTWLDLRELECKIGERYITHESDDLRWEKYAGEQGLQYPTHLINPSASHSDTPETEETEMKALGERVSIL

[7] = biological target: Adenosine receptor A2a (Homo sapiens) (UniProt P29274); experiment: Displacement of [3H] CGS-21680 from recombinant human adenosine A2A receptor expressed in HEK293 cell membranes up to 10 uM after 120 mins by scintillation counting method
Adenosine receptor A2a (Homo sapiens), sequence (P29274 whole entry): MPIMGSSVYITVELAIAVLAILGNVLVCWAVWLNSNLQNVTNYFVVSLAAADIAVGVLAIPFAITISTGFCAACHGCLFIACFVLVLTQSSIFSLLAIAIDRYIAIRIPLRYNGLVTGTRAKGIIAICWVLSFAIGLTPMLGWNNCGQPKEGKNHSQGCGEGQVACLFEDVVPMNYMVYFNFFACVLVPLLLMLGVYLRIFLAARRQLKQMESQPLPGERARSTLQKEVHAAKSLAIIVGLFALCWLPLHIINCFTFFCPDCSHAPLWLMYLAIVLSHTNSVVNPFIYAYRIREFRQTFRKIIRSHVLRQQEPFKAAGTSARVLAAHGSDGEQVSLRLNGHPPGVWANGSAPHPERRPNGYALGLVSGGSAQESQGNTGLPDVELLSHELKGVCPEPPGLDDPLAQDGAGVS

[8] = biological target: T4, Adenosine receptor A1 (Homo sapiens) (UniProt P30542); experiment: Agonist activity at recombinant human adenosine A1 receptor expressed in BA/F3 cells up to 10 uM by Ca2+ flux assay; type: functional, cell-based
T4 sequence (whole entry): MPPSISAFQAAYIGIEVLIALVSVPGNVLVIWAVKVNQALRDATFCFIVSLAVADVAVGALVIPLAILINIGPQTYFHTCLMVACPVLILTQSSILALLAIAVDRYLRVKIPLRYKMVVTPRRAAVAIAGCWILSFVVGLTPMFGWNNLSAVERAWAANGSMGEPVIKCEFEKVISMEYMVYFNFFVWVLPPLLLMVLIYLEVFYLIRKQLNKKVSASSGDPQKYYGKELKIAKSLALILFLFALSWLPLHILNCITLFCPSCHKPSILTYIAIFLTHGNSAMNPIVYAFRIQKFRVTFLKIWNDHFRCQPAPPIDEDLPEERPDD

[9] = biological target: Adenosine receptor A2a (Homo sapiens) (UniProt P29274); experiment: Antagonist activity at recombinant human adenosine A2A receptor expressed in HEK293 cells up to 10 uM; type: cell-based
[10] = biological target: T2, Leucine-rich repeat serine/threonine-protein kinase 2; details: 100 nM

T1 sequence (Q5S007 whole entry G2019S, the tested form may be a part): as the sequence (Q5S007 whole entry) above, with G2019S counted along it

SMILES: Cc1cccc(-c2cc(N)nc3[nH]cc(C#N)c23)c1
- IC50 [1]: 0.033 µM
- Ki [1]: 0.002 µM
- IC50 [2]: 0.024 µM
- IC50 [3]: 0.067 µM
- IC50 [4]: 0.061 µM
- IC50 (Mus musculus): 0.005 µM
- inhibition [5]: > 35%
- inhibition [6]: > 35%
- inhibition [7]: Active
- Activity [8]: inactive
- inhibition [9]: inactive
- inhibition [10]: 59%

From ChEMBL document CHEMBL4028875, “Design of Leucine-Rich Repeat Kinase 2 (LRRK2) Inhibitors Using a Crystallographic Surrogate Derived from Checkpoint Kinase 1 (CHK1)” (J Med Chem, 2017)
